The source made the active and inactive calls. The rule behind the calls is not given here.
Experiments:
Escherichia coli [1] = test: Microbicidal activity against Escherichia coli ML35 at 16 ug/ml in presence of 10% heat-inactivated human serum; assay type: functional, organism-based
How it was run: (§1)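 Human serum was heat-inactivated at 55°C for 30 min and clarified by centrifugation. E. coli was then exposed to a dose series of peptide in 10 mM PIPES, pH 7.4, with 10% of this serum. Killing was counted as colonies and expressed relative to incubations without serum.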

Escherichia coli [2] = test: Microbicidal activity against Escherichia coli ML35 in presence of 0.8 mM Magnesium ions; assay type: functional, organism-based
How it was run: (§2)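 Log-phase E. coli ML35 or C. albicans was incubated with increasing peptide concentrations in 10 mM PIPES, pH 7.4. The buffer contained 1.2 mM CaCl2 and 0.8 mM MgCl2, or no added divalent salts. Incubation was 2 h at 37°C, and survivors were counted as colonies.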

Staphylococcus aureus [3] = test: Microbicidal activity against Staphylococcus aureus 502a using 10 mM Tris-HCl buffer in presence of 154 mM NaCl; assay type: functional, organism-based
How it was run: (§3)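 Log-phase S. aureus was exposed to increasing peptide concentrations for 2 h at 37°C. Buffer was 10 mM PIPES, Tris-HCl or sodium phosphate, pH 7.4, with or without 154 mM NaCl. Killing was read by colony counting.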

Candida albicans [4] = test: Microbicidal activity against Candida albicans 16820; assay type: functional
How it was run: (§4)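 Log-phase organisms (1–2 × 10^6 CFU/ml) were exposed to serially diluted peptide (0.05–10.0 μg/ml final) in 10 mM PIPES, pH 7.4, with 5 mM glucose for 2 h at 37°C. Aliquots were serially diluted 1:10 to 1:10^6 in Trypticase soy or Sabouraud broth and grown 24–48 h at 37°C. MMC was the lowest concentration giving 99.9% viability loss in at least two experiments.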

Staphylococcus aureus [5] = test: Microbicidal activity against Staphylococcus aureus 502a; assay type: functional; how it was run: as §4
[6] = Selectivity index, ratio of MMC for Staphylococcus aureus 502a to hemolytic activity for human erythrocytes
Staphylococcus aureus [7] = test: Microbicidal activity against Staphylococcus aureus 502a in presence of 0.8 mM Magnesium ions; assay type: functional, organism-based
Candida albicans [8] = test: Microbicidal activity against Candida albicans 16820 assessed as log reduction in microbial count at 10 ug/ml using PIPES buffer
Escherichia coli [9] = test: Microbicidal activity against Escherichia coli ML35 assessed as induction of cytoplasmic membrane permeabilization at 1 ug/ml; assay type: functional, organism-based
How it was run: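 Log-phase E. coli ML35 (1–2 × 10^6 CFU/ml) was incubated with peptide (0–8 μg/ml final) in 10 mM PIPES, pH 7.4, containing 3 mM ONPG. ONPG hydrolysis was followed at 405 nm for 60 min. The rate was taken as the highest kinetic slope and corrected for peptide inhibition of β-galactosidase measured cell-free.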

Candida albicans [10] = test: Microbicidal activity against Candida albicans 16820 in presence of 0.8 mM Magnesium ions; assay type: functional, organism-based; how it was run: as §2
Candida albicans [11] = test: Microbicidal activity against Candida albicans 16820 using PIPES buffer in presence of NaCl; assay type: functional, organism-based
How it was run: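 Log-phase C. albicans was incubated with peptide in 10 mM PIPES, pH 7.4, supplemented with NaCl, for 2 h at 37°C. Survivors were plated on Sabouraud dextrose agar and counted after 18–24 h at 37°C.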

Hs68 [12] = test: Cytotoxicity against human HS68 cells at 50 ug/ml by MTT assay in presence of 10% FBS; assay type: cell-based
How it was run: (§5)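 HS68 fibroblasts were grown in DMEM with 10% FBS and penicillin/streptomycin at 37°C and 5% CO2. Cells were seeded at 5 × 10^3 per well for 18 h. Medium was then switched to antibiotic-free DMEM with 0.4% or 10% FBS, as each line states, and peptide was added at 0–100 μg/ml for 1 h at 37°C. Wells were refed with growth medium and read by MTT in triplicate against no-peptide wells.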

[13] = Toxicity in human Erythrocyte assessed as hemolysis at 100 ug/ml; assay type: cell-based
How it was run: (§6)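 Erythrocytes from EDTA-anticoagulated human donor blood were washed in PBS or PiBS containing 4 mM EDTA, then resuspended without EDTA at 2% (vol/vol). Cells were incubated with peptide (0.3–100 μg/ml final) for 1 h at 37°C, with or without 10% autologous serum. Supernatant A405 was expressed relative to 1% Nonidet P-40 lysis.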

Escherichia coli [14] = test: Microbicidal activity against Escherichia coli ML35; assay type: functional; how it was run: as §4
Hs68 [15] = test: Cytotoxicity against human HS68 cells at 100 ug/ml in presence of 10% FBS by MTT assay; assay type: cell-based; how it was run: as §5
Staphylococcus aureus [16] = test: Microbicidal activity against Staphylococcus aureus 502a at 5 ug/ml in presence of <= 80 mM NaCl; assay type: functional, organism-based
How it was run: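 S. aureus in log phase was incubated with 5 μg/ml peptide in 10 mM PIPES, pH 7.4, containing increasing NaCl for 2 h at 37°C. Killing was determined by colony counting and expressed as a percentage of killing in buffer alone.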

[17] = biological target: Beta-galactosidase (Escherichia coli) (UniProt Q8VNN2); test: Inhibition of Escherichia coli ML35 Beta-galactosidase assessed as inhibition of o-nitrophenyl-beta-d-galactopyranoside hydrolysis at 4 ug/ml
[18] = Toxicity in human Erythrocyte assessed as concentration required to achieve 3% hemolysis; assay type: cell-based
Hs68 [19] = test: Cytotoxicity against human HS68 cells at <=100 ug/ml by MTT assay in presence of 0.4% FBS; assay type: cell-based; how it was run: as §5
Staphylococcus aureus [20] = test: Microbicidal activity against Staphylococcus aureus 502a using 10 mM PIPES buffer in presence of 154 mM NaCl; assay type: functional, organism-based; how it was run: as §3
Staphylococcus aureus [21] = test: Microbicidal activity against Staphylococcus aureus 502a in presence of 1.2 mM Calcium ions; assay type: functional, organism-based
Escherichia coli [22] = test: Microbicidal activity against Escherichia coli ML35 in presence of 1.2 mM Calcium ions; assay type: functional, organism-based; how it was run: as §2
[23] = Inhibition of beta-galactosidase in cell-free system assessed as inhibition of o-nitrophenyl-beta-d-galactopyranoside hydrolysis
Staphylococcus aureus [24] = test: Microbicidal activity against Staphylococcus aureus 502a using 10 mM sodium phosphate buffer in presence of 154 mM NaCl; assay type: functional, organism-based; how it was run: as §3
Escherichia coli [25] = test: Microbicidal activity against Escherichia coli ML35 at <=8 ug/ml in presence of 10% heat-inactivated human serum; assay type: functional, organism-based; how it was run: as §1
[26] = Toxicity in human Erythrocyte assessed as hemolysis at 100 ug/ml in presence of 10% serum; assay type: cell-based; how it was run: as §6

Chain of Beta-galactosidase (Escherichia coli) (Q8VNN2 whole entry, looked up): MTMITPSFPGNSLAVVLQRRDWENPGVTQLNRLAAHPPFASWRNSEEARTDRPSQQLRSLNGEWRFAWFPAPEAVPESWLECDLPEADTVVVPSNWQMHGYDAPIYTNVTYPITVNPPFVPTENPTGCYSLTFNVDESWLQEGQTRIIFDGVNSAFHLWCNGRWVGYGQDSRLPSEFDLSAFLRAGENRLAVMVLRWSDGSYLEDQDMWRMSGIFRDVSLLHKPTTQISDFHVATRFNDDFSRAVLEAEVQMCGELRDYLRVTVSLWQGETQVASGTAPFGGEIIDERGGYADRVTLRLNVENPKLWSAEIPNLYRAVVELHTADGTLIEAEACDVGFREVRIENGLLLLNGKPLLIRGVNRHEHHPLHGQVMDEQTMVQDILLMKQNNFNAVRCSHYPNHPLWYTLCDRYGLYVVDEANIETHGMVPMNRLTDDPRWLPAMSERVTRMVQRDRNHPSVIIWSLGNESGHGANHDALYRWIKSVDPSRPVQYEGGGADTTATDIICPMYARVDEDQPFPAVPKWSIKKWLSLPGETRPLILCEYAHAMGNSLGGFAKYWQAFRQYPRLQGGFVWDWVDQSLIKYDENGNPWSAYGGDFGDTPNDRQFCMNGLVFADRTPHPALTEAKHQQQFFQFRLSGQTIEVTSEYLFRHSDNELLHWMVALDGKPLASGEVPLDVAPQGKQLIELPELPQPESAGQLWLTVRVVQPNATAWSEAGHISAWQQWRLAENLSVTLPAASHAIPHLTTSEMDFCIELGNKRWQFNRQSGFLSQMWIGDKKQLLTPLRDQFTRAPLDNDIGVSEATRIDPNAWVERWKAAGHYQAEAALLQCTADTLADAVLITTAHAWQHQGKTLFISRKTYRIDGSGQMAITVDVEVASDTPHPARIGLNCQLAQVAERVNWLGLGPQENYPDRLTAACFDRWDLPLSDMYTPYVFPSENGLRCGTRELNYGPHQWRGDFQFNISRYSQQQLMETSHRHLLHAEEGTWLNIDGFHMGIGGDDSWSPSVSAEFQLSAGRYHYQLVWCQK

With `CC(C)C[C@H](NC(=O)[C@H](CCCNC(=N)N)NC(=O)CNC(=O)CNC(=O)[C@@H](N)CCCNC(=N)N)C(=O)N[C@H]1CSSC[C@@H](C(=O)N[C@H](C(=O)NCC(=O)N[C@@H](CCCNC(=N)N)C(N)=O)C(C)C)NC(=O)[C@H](C(C)C)NC(=O)[C@@H]2CSSC[C@H](NC(=O)[C@H](Cc3ccc(O)cc3)NC1=O)C(=O)N[C@@H](CCCNC(=N)N)C(=O)N[C@@H](CCCNC(=N)N)C(=O)N[C@@H](CCCNC(=N)N)C(=O)N[C@@H](Cc1ccccc1)C(=O)N2` as the compound, how does the Activity (Escherichia coli [1]) read?
Its Activity is “Active”.

And the Activity (Escherichia coli [2])?
Its Activity is “Active”.

What about the Activity (Staphylococcus aureus [3]) of the same compound?
The Activity was “Active”.

What about the MMC (Candida albicans [4]) of the same compound?
Its MMC is 0.8 µg/mL.

What about the MMC (Staphylococcus aureus [5]) of the same compound?
The MMC was 0.4 µg/mL.

And the “Selectivity Index” value [6]?
The value was 2.

What about the Activity (Staphylococcus aureus [7]) of the same compound?
Its Activity is “Active”.

And the FC (Candida albicans [8])?
The FC was over 3.

What about the Activity (Escherichia coli [9]) of the same compound?
Its Activity is “Active”.

And the Activity (Candida albicans [10])?
The Activity was “inactive”.

What about the Activity (Candida albicans [11]) of the same compound?
Its Activity is “Active”.

And the Activity (Hs68 [12])?
The Activity was “Toxic”.

What about the Activity [13] of the same compound?
The Activity was “Toxic”.

And the MMC (Escherichia coli [14])?
The MMC was 1 µg/mL.

What about the Activity (Hs68 [15]) of the same compound?
Its Activity is “Toxic”.

What about the Activity (Staphylococcus aureus [16]) of the same compound?
Its Activity is “Active”.

What about the inhibition [17] of the same compound?
Its inhibition is 36%.

What about the Activity [18] of the same compound?
The Activity was 0.8 µg/mL.

What about the Activity (Hs68 [19]) of the same compound?
Its Activity is “Toxic”.

What about the Activity (Staphylococcus aureus [20]) of the same compound?
Its Activity is “Active”.

What about the Activity (Staphylococcus aureus [21]) of the same compound?
The Activity was “Active”.

And the Activity (Escherichia coli [22])?
The Activity was “Active”.

And the inhibition [23]?
The inhibition was “Dose-dependent effect”.

What about the Activity (Staphylococcus aureus [24]) of the same compound?
Its Activity is “Active”.

What about the Activity (Escherichia coli [25]) of the same compound?
The Activity was “inactive”.

And the Activity [26]?
The Activity was “Toxic”.
